Data as given in ChEMBL document CHEMBL1275278, “Synthesis and pharmacological evaluation of clubbed isopropylthiazole derived triazolothiadiazoles, triazolothiadiazines and mannich bases as potential antimicrobial and antitubercular agents” (Eur J Med Chem, 2010).
Values after ≈ are worked out from the molar mass of the structure shown.

What was measured:
Type in all cases: functional
[1] = system: Saccharomyces cerevisiae; test: Antifungal activity against Saccharomyces cerevisiae ATCC 9763 after 24 hrs by broth microdilution method; conditions: ATCC 9763, 24 h
[2] = system: Pseudomonas aeruginosa; test: Antibacterial activity against Pseudomonas aeruginosa ATCC 10145 after 24 hrs by broth microdilution method; conditions: ATCC 10145, 24 h
Procedure, shortened: (§1)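 Broth dilution in Mueller-Hinton broth. Tubes inoculated at 10⁵ cfu/mL and incubated 37 °C for 24 h. MIC taken as lowest concentration completely inhibiting growth. Media and media-plus-DMSO growth controls; ciprofloxacin and norfloxacin as reference standards.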

[3] = system: Escherichia coli; test: Antibacterial activity against Escherichia coli ATCC 10536 after 24 hrs by broth microdilution method; conditions: ATCC 10536, 24 h; procedure, shortened: as §1
[4] = system: Klebsiella pneumoniae; test: Antibacterial activity against Klebsiella pneumoniae ATCC 10031 after 24 hrs by broth microdilution method; conditions: ATCC 10031, 24 h; procedure, shortened: as §1
[5] = system: Bacillus subtilis; test: Antibacterial activity against Bacillus subtilis ATCC 60511 after 24 hrs by broth microdilution method; conditions: ATCC 60511, 24 h; procedure, shortened: as §1
[6] = system: Enterococcus faecalis; test: Antibacterial activity against Streptococcus faecalis ATCC 14506 after 24 hrs by broth microdilution method; conditions: ATCC 14506, 24 h; procedure, shortened: as §1
[7] = system: Staphylococcus aureus; test: Antibacterial activity against Staphylococcus aureus ATCC 11632 after 24 hrs by broth microdilution method; conditions: ATCC 11632, 24 h; procedure, shortened: as §1
[8] = system: Candida tropicalis; test: Antifungal activity against Candida tropicalis ATCC 1369 after 24 hrs by broth microdilution method; conditions: ATCC 1369, 24 h
[9] = system: Aspergillus niger; test: Antifungal activity against Aspergillus niger ATCC 6275 after 24 hrs by broth microdilution method; conditions: ATCC 6275, 24 h
[10] = system: Mycobacterium tuberculosis; test: Antimycobacterial activity against Mycobacterium tuberculosis H37Rv after 21 days by broth dilution assay; conditions: 504 h
Procedure, shortened: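 Frozen culture in Middlebrook 7H9 broth with 10% albumin-dextrose-catalase and 0.2% glycerol, thawed and diluted in broth to 10⁵ cfu/mL. Compounds dissolved in DMSO, twofold diluted in broth; final DMSO 1.3%. Tubes inoculated, incubated at 37 °C. Growth compared visually against drug-free and drug- and inoculum-free controls and isoniazid. MIC = lowest concentration inhibiting ≥99% of the starting bacterial population.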

COc1cc(/C=N/n2c(-c3nc(C(C)C)cs3)nn(CN3CCOCC3)c2=S)cc(OC)c1OC
MIC [1]: 125 µg/mL (≈ 241 µM) | MIC [2]: 62.5 µg/mL (≈ 121 µM) | MIC [3]: 125 µg/mL (≈ 241 µM) | MIC [4]: 16 µg/mL (≈ 30.8 µM) | MIC [5]: 62.5 µg/mL (≈ 121 µM) | MIC [6]: 62.5 µg/mL (≈ 121 µM) | MIC [7]: 125 µg/mL (≈ 241 µM) | MIC [8]: 62.5 µg/mL (≈ 121 µM) | MIC [9]: 62.5 µg/mL (≈ 121 µM) | MIC [10]: 31.2 µg/mL (≈ 60.3 µM)

CC(C)c1csc(-c2nnc3n2N=C(c2ccc(Cl)cc2)CS3)n1
MIC [1]: 16 µg/mL (≈ 42.6 µM) | MIC [2]: 16 µg/mL (≈ 42.6 µM) | MIC [3]: 125 µg/mL (≈ 333 µM) | MIC [4]: 16 µg/mL (≈ 42.6 µM) | MIC [5]: 8 µg/mL (≈ 21.3 µM) | MIC [6]: 8 µg/mL (≈ 21.3 µM) | MIC [7]: 125 µg/mL (≈ 333 µM) | MIC [8]: 62.5 µg/mL (≈ 166 µM) | MIC [9]: 31.2 µg/mL (≈ 83.1 µM) | MIC [10]: 16 µg/mL (≈ 42.6 µM)

COc1cc(C2Nn3c(nnc3-c3nc(C(C)C)cs3)S2)cc(OC)c1OC (centres undefined)
MIC [1]: 16 µg/mL (≈ 38.1 µM) | MIC [2]: 31.2 µg/mL (≈ 74.5 µM) | MIC [3]: 125 µg/mL (≈ 298 µM) | MIC [4]: 62.5 µg/mL (≈ 149 µM) | MIC [5]: 31.2 µg/mL (≈ 74.5 µM) | MIC [6]: 31.2 µg/mL (≈ 74.5 µM) | MIC [7]: 31.2 µg/mL (≈ 74.5 µM) | MIC [8]: 16 µg/mL (≈ 38.1 µM) | MIC [9]: 31.2 µg/mL (≈ 74.5 µM) | MIC [10]: 62.5 µg/mL (≈ 149 µM)

Cc1nn2c(-c3nc(C(C)C)cs3)nnc2s1
MIC [1]: 62.5 µg/mL (≈ 236 µM) | MIC [2]: 62.5 µg/mL (≈ 236 µM) | MIC [3]: 125 µg/mL (≈ 471 µM) | MIC [4]: 16 µg/mL (≈ 60.3 µM) | MIC [5]: 31.2 µg/mL (≈ 118 µM) | MIC [6]: 31.2 µg/mL (≈ 118 µM) | MIC [7]: 62.5 µg/mL (≈ 236 µM) | MIC [8]: 31.2 µg/mL (≈ 118 µM) | MIC [9]: 31.2 µg/mL (≈ 118 µM) | MIC [10]: 31.2 µg/mL (≈ 118 µM)

CC(C)c1csc(-c2nnc3n2NC(c2ccc([N+](=O)[O-])cc2)S3)n1 (centres undefined)
MIC [1]: 16 µg/mL (≈ 42.7 µM) | MIC [2]: 125 µg/mL (≈ 334 µM) | MIC [3]: 62.5 µg/mL (≈ 167 µM) | MIC [4]: 31.2 µg/mL (≈ 83.5 µM) | MIC [5]: 62.5 µg/mL (≈ 167 µM) | MIC [6]: 125 µg/mL (≈ 334 µM) | MIC [7]: 125 µg/mL (≈ 334 µM) | MIC [8]: 8 µg/mL (≈ 21.4 µM) | MIC [9]: 8 µg/mL (≈ 21.4 µM) | MIC [10]: 62.5 µg/mL (≈ 167 µM)

CC(C)c1csc(-c2nn(CN3CCN(C)CC3)c(=S)n2/N=C/c2ccccc2Cl)n1
MIC [1]: 125 µg/mL (≈ 263 µM) | MIC [2]: 31.2 µg/mL (≈ 65.6 µM) | MIC [3]: 125 µg/mL (≈ 263 µM) | MIC [4]: 16 µg/mL (≈ 33.6 µM) | MIC [5]: 125 µg/mL (≈ 263 µM) | MIC [6]: 31.2 µg/mL (≈ 65.6 µM) | MIC [7]: 16 µg/mL (≈ 33.6 µM) | MIC [8]: 125 µg/mL (≈ 263 µM) | MIC [9]: 62.5 µg/mL (≈ 131 µM) | MIC [10]: 31.2 µg/mL (≈ 65.6 µM)

CC(C)c1csc(-c2nnc3n2NC(c2ccc(O)cc2)S3)n1 (centres undefined)
MIC [1]: 62.5 µg/mL (≈ 181 µM) | MIC [2]: 62.5 µg/mL (≈ 181 µM) | MIC [3]: 62.5 µg/mL (≈ 181 µM) | MIC [4]: 62.5 µg/mL (≈ 181 µM) | MIC [5]: 31.2 µg/mL (≈ 90.5 µM) | MIC [6]: 62.5 µg/mL (≈ 181 µM) | MIC [7]: 62.5 µg/mL (≈ 181 µM) | MIC [8]: 125 µg/mL (≈ 362 µM) | MIC [9]: 125 µg/mL (≈ 362 µM) | MIC [10]: 125 µg/mL (≈ 362 µM)

OC(Cn1cncn1)(Cn1cncn1)c1ccc(F)cc1F [FLUCONAZOLE]
MIC [1]: ≤ 1 µg/mL | MIC [8]: ≤ 1 µg/mL | MIC [9]: ≤ 1 µg/mL

CC(C)c1csc(-c2nnc3n2N=C(c2ccccc2)CS3)n1
MIC [1]: 62.5 µg/mL (≈ 183 µM) | MIC [2]: 62.5 µg/mL (≈ 183 µM) | MIC [3]: 125 µg/mL (≈ 366 µM) | MIC [4]: 125 µg/mL (≈ 366 µM) | MIC [5]: 62.5 µg/mL (≈ 183 µM) | MIC [6]: 125 µg/mL (≈ 366 µM) | MIC [7]: 125 µg/mL (≈ 366 µM) | MIC [8]: 125 µg/mL (≈ 366 µM) | MIC [9]: 62.5 µg/mL (≈ 183 µM) | MIC [10]: 125 µg/mL (≈ 366 µM)

CC(C)c1csc(-c2nnc3n2NC(c2ccc(N(C)C)cc2)S3)n1 (centres undefined)
MIC [1]: 31.2 µg/mL (≈ 83.9 µM) | MIC [2]: 62.5 µg/mL (≈ 168 µM) | MIC [3]: 62.5 µg/mL (≈ 168 µM) | MIC [4]: 125 µg/mL (≈ 336 µM) | MIC [5]: 62.5 µg/mL (≈ 168 µM) | MIC [6]: 31.2 µg/mL (≈ 83.9 µM) | MIC [7]: 16 µg/mL (≈ 43 µM) | MIC [8]: 31.2 µg/mL (≈ 83.9 µM) | MIC [9]: 31.2 µg/mL (≈ 83.9 µM) | MIC [10]: 4 µg/mL (≈ 10.7 µM)

COc1ccc(C2Nn3c(nnc3-c3nc(C(C)C)cs3)S2)cc1 (centres undefined)
MIC [1]: 62.5 µg/mL (≈ 174 µM) | MIC [2]: 62.5 µg/mL (≈ 174 µM) | MIC [3]: 125 µg/mL (≈ 348 µM) | MIC [4]: 250 µg/mL (≈ 695 µM) | MIC [5]: 62.5 µg/mL (≈ 174 µM) | MIC [6]: 16 µg/mL (≈ 44.5 µM) | MIC [7]: 31.2 µg/mL (≈ 86.9 µM) | MIC [8]: 125 µg/mL (≈ 348 µM) | MIC [9]: 125 µg/mL (≈ 348 µM)

COc1ccc(/C=N/n2c(-c3nc(C(C)C)cs3)nn(CN3CCOCC3)c2=S)cc1
MIC [1]: 62.5 µg/mL (≈ 136 µM) | MIC [2]: 16 µg/mL (≈ 34.9 µM) | MIC [3]: 125 µg/mL (≈ 273 µM) | MIC [4]: 31.2 µg/mL (≈ 68.1 µM) | MIC [5]: 125 µg/mL (≈ 273 µM) | MIC [6]: 62.5 µg/mL (≈ 136 µM) | MIC [7]: 125 µg/mL (≈ 273 µM) | MIC [8]: 31.2 µg/mL (≈ 68.1 µM) | MIC [9]: 16 µg/mL (≈ 34.9 µM)

O=C(O)c1cn(C2CC2)c2cc(N3CCNCC3)c(F)cc2c1=O [CIPROFLOXACIN]
MIC [2]: ≤ 5 µg/mL | MIC [3]: ≤ 1 µg/mL | MIC [4]: ≤ 1 µg/mL | MIC [5]: ≤ 1 µg/mL | MIC [6]: ≤ 5 µg/mL | MIC [7]: ≤ 5 µg/mL

CCn1cc(C(=O)O)c(=O)c2cc(F)c(N3CCNCC3)cc21 [NORFLOXACIN]
MIC [2]: ≤ 5 µg/mL | MIC [3]: ≤ 1 µg/mL | MIC [4]: ≤ 1 µg/mL | MIC [5]: ≤ 1 µg/mL | MIC [6]: ≤ 5 µg/mL | MIC [7]: ≤ 5 µg/mL

NNC(=O)c1ccncc1 [ISONIAZID]
MIC [10]: 0.25 µg/mL (≈ 1.82 µM)
